Assay outcomes (PubChem)
An excerpt weighted towards active compounds, which were near 1.9% of everything screened.
Arr AP2 block: inhibitors of beta-arrestin/AP2 binding, primary screen, biochemical, GPCR trafficking, flow cytometry; beta-arrestin 1 C-terminal peptide binding to AP2 beta2-adaptin appendage (human); FITC-arrestin peptide / GST-AP2 beads; AP2 beta2 appendage carries R879A mutation; inhibition, % at 10 µM; 0.31% of 340,000 active; AID 504490, 2011;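 active = inhibition above a set limit, near 3 SD of compounds lacking own fluorescence, cut at about 54% in these data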;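 also: plate controls were DMSO wells for no effect and 5 µM unlabelled arrestin peptide for full effect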
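test system = AP2 appendage R879A on GSH beads | buffer or medium = PBS plus Tween 20 (0.05%) and BSA (0.1%) | incubation = 12 min plus 1 h, RT | detection = bead flow cytometry, FITC channel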
procasp7 counter: procaspase-7 activators, primary screen, counter-screen for procaspase-3 activator project, biochemical, absorbance, HTS, human; recombinant procaspase-7, Ac-DEVD-pNA absorbance 405 nm; D23A/D198A/D206A triple mutant, cannot self-cleave; scale: DMSO 0, 5 µM enzyme 100; activation, % at 8.5 µM; 0.093% of 330,000 active;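 active = percent activation above the screen-wide mean plus 3 SD, cut at about 25% in these data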
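Test system: Procaspase-7 triple mutant (PC-7 D3A). Also added: Ac-DEVD-pNA substrate, 400 µM as added. Schedule: 1 h enzyme–compound preincubation and 2 h substrate reaction, both 25 °C. Signal: p-Nitroaniline absorbance at 405 nm, read at 0 and 120 min. Control set: low DMSO alone, high DMSO plus 5 µM PC-7.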
PLCb3 inh: human PLC-beta3 inhibitors, primary screen, biochemical, fluorescence; 1-phosphatidylinositol 4,5-bisphosphate phosphodiesterase beta-3 (Homo sapiens), Q01970; inhibition, % at 12.2 µM; AID 720704, 2013; Purified PLC-beta3, fluorogenic substrate; 0.18% of 370,000 active; in the data active = inhibition above about 11%;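 also: 0% = median of compound wells on plate and 100% = full blocker control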
HGIII-sPLA2 inh: human group III sPLA2 inhibitors, primary screen, biochemical, QFRET, BODIPY PC-A2 liposome substrate; 0.56% of 370,000 active; inhibition, % at 12.2 µM; QFRET BODIPY PC-A2 liposome hydrolysis, fluorescence;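 active = inhibition above mean plus 3 SD of compounds lying within the high and low control bounds, cut at about 19% in these data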;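 also: 0% = median of test compound wells and 100% = no enzyme DMSO wells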
PLCg1 inh: PLC-gamma1 enzyme inhibitors, primary screen, biochemical, fluorescence, purified enzyme; 0.84% of 370,000 active; 1-phosphatidylinositol 4,5-bisphosphate phosphodiesterase gamma-1 (Homo sapiens), P19174; fluorogenic substrate; AID 720700, 2013; inhibition, % at 12.2 µM; in the data active = inhibition above about 9.5%
proCasp3 act: activators of human procaspase-3 D3A mutant, primary screen, biochemical, absorbance, PC-3 D3A mutant, single concentration. recombinant procaspase-3 D3A, Ac-DEVD-pNA absorbance 405 nm. activation, % at 8.5 µM. 0.11% of 330,000 active. AID 463141, 2010;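 active = activation above the mean of all tested compounds plus 3 SD, cut at about 21% in these data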;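 also: 0% = DMSO alone and 100% = DMSO wells spiked with extra 5 µM PC-3 D3A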
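Assay system – Procaspase-3 D3A mutant, all three cleavage aspartates alanine · Controls – DMSO-only low control, 5 µM PC-3 D3A high control · Schedule – 1 h compound preincubation, 2 h substrate hydrolysis at 25 °C · Signal – 405 nm absorbance of p-nitroaniline, reads at 0 and 120 min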
Arr AP2 CP1: inhibitors of arrestin peptide binding to AP2, confirmation, biochemical, cherry pick 1, flow cytometry beads. 2% of 1,300 active. inhibition, % at 10 µM. GST-AP2 beads, FITC arrestin peptide binding; GST-fused beta2-adaptin appendage, R879A mutant. shares compounds with Arr AP2 block;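 active = inhibition above a set limit, roughly 3 SD of non-fluorescent compound noise, cut at about 38% in these data; inactive = inhibition at or below that limit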;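 also: loss of bead fluorescence from 50 nM FITC arrestin peptide bound to appendage; 0% = negative control wells and 100% = excess unlabelled arrestin peptide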
GST GSH counter: GST-fluorescein capture on glutathione beads, confirmation, artefact control for arrestin-AP2 inhibitor project, biochemical, cherry pick 1, flow cytometry | shares compounds with Arr AP2 block | GST-fluorescein binding to GSH beads, fluorescence, counter-screen | inhibition, % at 10 µM | 2% of 1,300 active;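 active = inhibition above 50%, about 3 SD of the inhibition seen with non-fluorescent compounds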;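 also: fluorescein maleimide labelled GST captured on 4 micron glutathione beads; higher means more loss of bead fluorescence from quenching or blocked binding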
* = called active by the depositor; i = inactive; . = no result given; ! = not confirmed by another sample.

SMILES	Arr AP2 block	procasp7 counter	PLCb3 inh	HGIII-sPLA2 inh	PLCg1 inh	proCasp3 act	Arr AP2 CP1	GST GSH counter
CC(=O)c1c(C)[nH]c(C(=O)OCC(=O)c2c(N)n(CC(C)C)c(=O)n(C)c2=O)c1C	0	9	-6	10	-1	2	5	5
COc1cccc(NC(=O)CC(=O)c2ccccc2)c1	63*	-5	-4	-31	1	0	-1	-8
Cc1nn(CCC(=O)NNC(=O)Nc2ccccc2)c(C)c1[N+](=O)[O-]	.	.	3	2	2	.	.	.
CCOC(=O)N(C)[C@H]1C[C@H]2c3[nH]c4cccc(-c5cccc(F)c5)c4c3CCN2C(=O)[C@H]1[C@H](C)O	.	.	-473	-2	-354	.	.	.
COc1ccc(C(=O)NCCNC(C)=O)cc1S(=O)(=O)NCc1ccc(Cl)cc1	4	-3	0	6	-3	8	.	.
COc1ccccc1C1CC(c2ccccc2)=NN1C(=S)Nc1ccccc1 (stereo not drawn)	-5	-4	-7	2	-3	-2	.	.
CC(C)N(C(=O)[C@H]1C[C@H](CC(=O)NCc2ccco2)C(=O)N2CCc3c([nH]c4cc(-c5ccco5)ccc34)[C@]12C)C(C)C	60*	-5	-430	-13	-281	2	-9	-1
CCC1Sc2ccccc2N(CC(=O)NCc2ccccc2OC)C1=O (stereo not drawn)	16	-8	1	4	2	0	.	.
COc1ccc(CC2(CO)CCN(Cc3ccc(NC(C)=O)cc3)CC2)cc1	56*	6	-2	-1	5	2	6	0
COC[C@@H]1CCCN1c1cccc2c1S(=O)(=O)N1CC[C@@H](C1)O2	.	.	-6	1	-3	.	.	.
CCCCc1cc(=O)oc2cc(C)cc(OC(C)C(=O)NCc3ccncc3)c12 (stereo not drawn)	67*	2	-65	-2	-35	1	-6	-5
COc1ccc(NC(=O)c2cc(-c3ccco3)nc3ccccc23)cc1S(=O)(=O)N1CCOCC1	-12	5	-62	-7	-40	0	.	.
CC(Cc1ccccn1)NC(=O)c1ccc(OC2CCN(Cc3ccccn3)CC2)cc1 (stereo not drawn)	62*	4	-7	-5	0	5	11	1
C#CCNC(=O)C[C@@H]1C(=O)N(CCc2ccc(Cl)cc2)/C2=C/CCCCC[C@@]21C(=O)OCC	.	.	2	0	4	.	.	.
O=C(NCCc1c[nH]c2ccccc12)OCc1cn(Cc2ccc(F)c(F)c2)nn1	.	.	-4	-81	-1	.	.	.
Fc1ccc(-c2nc3ccc(Br)cn3c2Cc2ccsc2)cc1	.	.	-9	-3	-5	.	.	.
NC(=O)CSc1nc2c(c(=O)n1-c1ccccc1)C1(CCCCC1)Cc1ccccc1-2	63*	9	-1	1	-2	5	-10	-6
COc1cc2c(cc1NC(=O)CSc1ccc(Cl)cc1)oc1ccccc12	0	-1	1	-1	0	-5	-9	10
O=C(COC(=O)Cn1cnc2ccccc21)Nc1ccc2c(c1)C(=O)c1ccccc1C2=O	100*	-8	-9	1	-7	0	24	33
Cn1c(=O)oc2ccccc2c1=O	13	.	3	1	3	.	.	.
O=C(C1CCCN1S(=O)(=O)c1ccc(F)cc1)N1CCc2ccccc2C1 (stereo not drawn)	.	.	-4	10	0	.	.	.
CC(C)Cn1c2c(c(O)c(C(=O)Nn3c(Cc4ccccc4)nc4ccccc4c3=O)c1=O)CCCC2	16	3	0	-1	-1	6	.	.
COCC(=O)Nc1nc2n(n1)C(c1ccc(Cl)cc1)CC(c1ccc(OC)cc1)N2 (stereo not drawn)	80*	6	i	-3	i	2	2	-3
CCOc1ccc(OCCC(=O)Nc2ccc3c(c2)OCO3)cc1	3	-3	-4	-4	-6	-4	-1	-3
CCCc1cc(=O)[nH]c(SCC(=O)c2c(C)[nH]c3ccccc23)n1	1	2	-3	-11	7	2	.	.
SMILES	Arr AP2 block	procasp7 counter	PLCb3 inh	HGIII-sPLA2 inh	PLCg1 inh	proCasp3 act	Arr AP2 CP1	GST GSH counter
CCN(CC)c1ccc(C(=O)OCC(=O)Nc2cc3oc4ccccc4c3cc2OC)cc1	37	-4	0	6	2	0	-13	-5
N#CCSc1ccccc1NC(=O)COC(=O)C1CCN(C(=O)c2ccc(Cl)cc2)CC1	.	.	1	2	1	.	.	.
Cc1ccc(C)c(NC(=O)COC(=O)c2cc3ccccc3oc2=O)c1	66*	2	-11	3	-5	-2	2	5
COc1ccccc1CC(=O)Nc1cc2oc3ccccc3c2cc1OC	54*	7	6	-4	4	12	-3	-24
Cc1ccc(-c2cc(C(F)(F)F)n3ncc(C(=O)N4CCCc5ccccc54)c3n2)cc1	-6	1	3	-1	-1	2	49*!	56*!
O=c1c2cnn(-c3ccc(F)cc3)c2ncn1Cc1ccc(F)cc1	90*	9	1	0	-2	1	-6	-1
Nc1ccc(N=Nc2ccc(N)cc2)cc1	-4	-22	-6	10	1	-4	.	.
C[C@@H](C(=O)Nc1ccc2c(c1)OCO2)n1c(=O)[nH]c2ccccc2c1=O	4	6	-11	0	-1	6	-3	-4
COc1ccc(OCCCC(=O)Nc2ccc3c(c2)OCO3)cc1	62*	8	-6	-6	-3	1	2	1
O=C(NCc1ccco1)C1CC(=O)N(c2ccc(Cl)cc2)C1 (stereo not drawn)	58*	10	-1	0	-4	2	11	-5
Cc1ccc(SCC(=O)OCC(=O)NCC2CCCCC2)cc1C	13	10	0	-21	3	-1	.	.
OC(C#Cc1ccccn1)c1cccs1 (stereo not drawn)	99*	-13	-16	2	-11	-8	-6	-1
